Sampled rows, rich in hits. Any-hit rate of the full collection: about 0.55%.
V1R ag counter = counter-screen for oxytocin receptor agonists: human V1a receptor agonists; activation, % at 3 µM; P37288; 320,000 tested, 0.25% active; CHO-V1R cells, Fluo-8 calcium fluorescence, agonist mode; 0% DMSO, 100% 3 nM vasopressin; AID 2797;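 active = activation above the mean activation of all tested compounds plus 3 SD, per screening run, cut at about 20% in these data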;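 also: signal is peak over basal fluorescence ratio across a 100 second FLIPR read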
OXTR potentiate = human OXTR potentiation | CHO-OTR cells, Fluo-8 calcium fluorescence, potentiator mode; 0% = oxytocin EC15, 100% = EC100 | activation, % at 3 µM | 320,000 tested, 0.061% active | AID 2445;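 active = activation above that plate's cutoff, the mean activation of tested compounds plus 3 SD, cut at about 6.6% in these data, passing the limit was not always enough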
Target sequence (P30559 whole entry, looked up): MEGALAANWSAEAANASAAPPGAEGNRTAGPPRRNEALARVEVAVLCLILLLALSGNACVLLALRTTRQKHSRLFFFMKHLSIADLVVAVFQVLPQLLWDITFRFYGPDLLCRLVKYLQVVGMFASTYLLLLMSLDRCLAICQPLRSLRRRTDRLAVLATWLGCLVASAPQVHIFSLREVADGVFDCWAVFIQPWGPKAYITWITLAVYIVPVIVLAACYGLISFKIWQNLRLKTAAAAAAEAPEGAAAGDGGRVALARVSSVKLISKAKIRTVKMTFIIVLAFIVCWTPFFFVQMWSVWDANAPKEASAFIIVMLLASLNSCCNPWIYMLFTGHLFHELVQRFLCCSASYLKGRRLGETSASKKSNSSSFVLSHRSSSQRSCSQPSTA
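Assay system: CHO-OTR cells, human receptor / Also added: oxytocin at about EC15, sub-maximal agonist stimulus / Dosing: single dose, 3.0 µM nominal final compound concentration / Incubation: 6 min pre-incubation, 100 s read / Technique: Fluo-8 calcium dye fluorescence / Read-out: % activation vs EC15 and EC100 oxytocin / Benchmarks: EC15 oxytocin low, 75 nM oxytocin high / Replicates: singlicate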
OXTR ag = agonists of human oxytocin receptor. P30559. CHO-OTR cells, Fluo-8 calcium fluorescence; normalized: DMSO 0%, oxytocin 100%. activation, % at 3 µM. 320,000 tested, 0.32% active. AID 2435;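 active = activation above the mean of all tested compounds plus 3 SD, cutoff set per screening run, cut at about 20% in these data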;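 also: peak over basal fluorescence ratio from a 100 s FLIPR kinetic read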
TRPML3 agonist = human mucolipin-3 channel agonism; 220,000 tested, 0.29% active; Q8TDD5; HEK293 TRPML3-YFP, Fluo-8 calcium fluorescence; 100% = the carbachol control signal; AID 1448; activation, % at 3 µM;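 active = activation above its plate's cutoff, the mean activation of the plate's test wells plus 3 SD, cut at about 12% in these data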
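Test system: HEK293 cells stably carrying human TRPML3-YFP; Doses: single dose, 3 µM final nominal compound, 0.3% DMSO final; Schedule: dye loading 1 h 37 °C then 30 min ambient, 125 s read; Technique: Fluo-8 calcium fluorescence; Benchmarks: high control carbachol 87 µM, low control DMSO.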
TRPN1 ag = zebrafish TRPN1 (NompC) channel agonism | HEK293 zebrafish TRPN1-YFP, Fluo-8 calcium fluorescence; 100% = response to 87 µM carbachol | activation, % at 3 µM | 220,000 tested, 0.18% active | AID 1424;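 active = activation above its plate's cutoff, the mean activation of test wells on that plate plus 3 SD, cut at about 19% in these data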
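Material – zebrafish TRPN1-YFP in HEK293 cells · Doses – 3 µM single point · Schedule – dye 1 h 37 °C plus 30 min RT · Signal – Fluo-8 calcium fluorescence, excitation 470-495 nm, emission 515-575 nm · Read-out – % activation versus carbachol response · Control set – carbachol high, DMSO low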
A number is an active result.

Results for CC(NC(=O)c1ccc(Cl)cc1Cl)C(c1ccccc1)N1CCOCC1 (stereo not given) ?
V1R ag counter: inactive; OXTR potentiate: inactive; OXTR ag: inactive; TRPML3 agonist: inactive; TRPN1 ag: inactive

What do the screens show for `CCOC(=O)c1c(CSC(=N)N)n(-c2ccc(C)cc2)c2cc(Br)c(OC(C)=O)cc12`?
V1R ag counter: 22; OXTR potentiate: inactive; OXTR ag: 32; TRPML3 agonist: inactive; TRPN1 ag: inactive

How did COc1ccc(C(C(=O)NC(C)(C)C)N(C(=O)CCC(=O)Nc2cc(C)on2)c2ccc(C)c(C)c2)cc1 (stereo not given) do in these assays?
V1R ag counter: inactive; OXTR potentiate: inactive; OXTR ag: inactive

What do the screens show for `COc1ccc(/C=N/NC(=O)c2nnn(-c3nonc3N)c2-c2cccs2)cc1OC`?
V1R ag counter: inactive; OXTR potentiate: inactive; OXTR ag: inactive

What do the screens show for `CC(=O)OCCn1c(C)[n+](CCOC(C)=O)c2cc(Cl)c(Cl)cc21`?
V1R ag counter: inactive; OXTR potentiate: inactive; OXTR ag: inactive; TRPML3 agonist: inactive; TRPN1 ag: inactive

What do the screens show for `O=S(=O)(Nc1ccc(F)cc1)c1ccc(S(=O)(=O)N2CCOCC2)cc1`?
V1R ag counter: 21.5; OXTR potentiate: inactive; OXTR ag: 26.6

How did CCC1Sc2ccc(S(=O)(=O)Nc3ccc(OC)c(OC)c3)cc2NC1=O (stereo not given) do in these assays?
V1R ag counter: inactive; OXTR potentiate: inactive; OXTR ag: inactive

How did COc1cccc(CN2CCN(Cc3nc(C(C)C)cs3)CC2CCO)c1 (stereo not given) do in these assays?
V1R ag counter: inactive; OXTR potentiate: inactive; OXTR ag: inactive; TRPML3 agonist: inactive; TRPN1 ag: inactive

What do the screens show for `COc1ccc(S(=O)(=O)N2CCCC(C(=O)NCCC(C)C)C2)cc1` (stereo not given)?
V1R ag counter: inactive; OXTR potentiate: inactive; OXTR ag: inactive; TRPML3 agonist: inactive; TRPN1 ag: inactive

What do the screens show for `FC(F)(F)c1cnc(NNC(=S)Nc2ccc(Cl)cc2)c(Cl)c1`?
V1R ag counter: inactive; OXTR potentiate: inactive; OXTR ag: inactive; TRPML3 agonist: 18.2; TRPN1 ag: 26.2

What do the screens show for `CC(=O)OCCn1c2nc(=O)[nH]c(=O)c-2nc2cc(C)c(C)cc21`?
TRPML3 agonist: 88; TRPN1 ag: 142

Results for CCN(CC)c1ccc(/C=N/NC(=O)c2nnn(-c3nonc3N)c2-c2ccc(C)cc2)cc1 ?
V1R ag counter: inactive; OXTR potentiate: inactive; OXTR ag: inactive

Results for O=c1c2cc(NC(=S)NCCN3CCCCCC3)ccc2nc2n1CCCCC2 ?
V1R ag counter: inactive; OXTR potentiate: inactive; OXTR ag: inactive; TRPML3 agonist: inactive; TRPN1 ag: inactive

Results for COc1ccc(-n2nc3c(c2NC(=O)C(C)Oc2ccccc2)CS(=O)C3)cc1 (stereo not given) ?
V1R ag counter: inactive; OXTR potentiate: inactive; OXTR ag: inactive

Results for CC(C)CN(C(=O)CN(C)C(=O)c1ccco1)c1c(N)n(CC(C)C)c(=O)[nH]c1=O ?
V1R ag counter: inactive; OXTR potentiate: inactive; OXTR ag: inactive

How did Fc1ccc(NC(=S)NNc2ncc(C(F)(F)F)cc2Cl)c(F)c1 do in these assays?
V1R ag counter: inactive; OXTR potentiate: inactive; OXTR ag: inactive; TRPML3 agonist: 13.6; TRPN1 ag: 23.1

Results for Cc1ccc(SCC(=O)NC(=O)Nc2ccc3c(c2)OCCO3)cc1C ?
V1R ag counter: inactive; OXTR potentiate: inactive; OXTR ag: inactive; TRPML3 agonist: inactive; TRPN1 ag: inactive

Results for O=C1c2cccc3c(O)ccc(c23)C(=O)N1Cc1ccco1 ?
TRPML3 agonist: 37.7; TRPN1 ag: 79.2

What do the screens show for `COc1ccc(C)cc1NC(=O)c1ccccc1NS(=O)(=O)c1ccc(Cl)s1`?
V1R ag counter: inactive; OXTR potentiate: inactive; OXTR ag: inactive; TRPML3 agonist: 14.4; TRPN1 ag: 22.3

Results for OC(CNCCc1ccc(C(F)(F)F)cc1)COC(c1ccccc1)c1ccccc1 (stereo not given) ?
V1R ag counter: 35; OXTR potentiate: inactive; OXTR ag: 27

What do the screens show for `N#Cc1c(NC(=S)NC(=O)c2ccccc2)sc2c1CCN(CCc1ccccc1)C2`?
V1R ag counter: 57; OXTR potentiate: inactive; OXTR ag: 28; TRPML3 agonist: 14; TRPN1 ag: 24

How did CC(C)c1c(C(=O)N/N=C/c2ccc(C(F)(F)F)cc2)nnn1-c1nonc1N do in these assays?
V1R ag counter: 79; OXTR potentiate: inactive; OXTR ag: 66

What do the screens show for `O=C(O)c1ccccc1OCC1CCCO1` (stereo not given)?
V1R ag counter: inactive; OXTR potentiate: inactive; OXTR ag: inactive

How did COc1ccc(C(=O)NC(=S)NNC(=O)c2ccccc2C)cc1 do in these assays?
V1R ag counter: 60; OXTR potentiate: inactive; OXTR ag: 58

Results for CCN(CC)C(=O)COc1ccc(/C(C)=N/Nc2ncc(Cl)cc2Cl)cc1 ?
V1R ag counter: inactive; OXTR potentiate: inactive; OXTR ag: inactive; TRPML3 agonist: inactive; TRPN1 ag: inactive

How did O=C(Nc1ccccc1C(=O)Nc1nnc(C(F)(F)F)s1)c1ccccc1Cl do in these assays?
V1R ag counter: inactive; OXTR potentiate: inactive; OXTR ag: inactive; TRPML3 agonist: 13; TRPN1 ag: 23

Results for COc1cc(/C=C2\SC(=Nc3ccccc3)NC2=O)cc(Cl)c1O ?
V1R ag counter: 70; OXTR potentiate: inactive; OXTR ag: 89

How did CCC(=O)c1ccc(OC(=O)c2ccc(Br)o2)cc1 do in these assays?
V1R ag counter: 44; OXTR potentiate: inactive; OXTR ag: 35; TRPML3 agonist: inactive; TRPN1 ag: inactive

How did CCC1(c2ccc(F)cc2)NC(=O)N(CC(=O)c2cc(C)n(C3CC3)c2C)C1=O (stereo not given) do in these assays?
V1R ag counter: 30.4; OXTR potentiate: inactive; OXTR ag: 31.3

Results for CCOC(=O)c1c(CSC(=N)N)n(C)c2cc(Br)c(OC(C)=O)cc12 ?
V1R ag counter: inactive; OXTR potentiate: inactive; OXTR ag: inactive; TRPML3 agonist: inactive; TRPN1 ag: inactive

What do the screens show for `CC(C)c1c(C(=O)N/N=C/c2ccoc2)nnn1-c1nonc1N`?
V1R ag counter: inactive; OXTR potentiate: inactive; OXTR ag: inactive

Results for Cc1ccc(NC(=O)C2CCC(CNC(=O)[C@@H]3Cc4ccccc4CN3)CC2)cc1 (stereo not given in full) ?
V1R ag counter: inactive; OXTR potentiate: inactive; OXTR ag: inactive

How did N#C/C(=N\Nc1ccc(Cl)c(Cl)c1)C(=O)C1CC1 do in these assays?
V1R ag counter: inactive; OXTR potentiate: inactive; OXTR ag: inactive; TRPML3 agonist: inactive; TRPN1 ag: 20

Results for O=C(O)/C=C/c1ccc([N+](=O)[O-])o1 ?
V1R ag counter: inactive; OXTR potentiate: inactive; OXTR ag: inactive; TRPML3 agonist: inactive; TRPN1 ag: inactive

How did O=C(COC(=O)c1n[nH]c(=O)c2ccccc12)Nc1ccccc1F do in these assays?
V1R ag counter: inactive; OXTR potentiate: inactive; OXTR ag: inactive

Source: PubChem BioAssay (The Scripps Research Institute Molecular Screening Center)
